Published values from different studies.
Lines come from different studies, so protocols differ.
Cell line: MCF7
Read-out: cell growth or viability

CN1CCc2c(c3ccccc3n2Cc2ccc(C(=O)NO)cc2)C1 — IC50 (CCK-8; 48 h): 27.4 µM
COc1ccc(NC(=S)N/N=C/c2cccc3cc4ccccc4nc23)cc1 — IC50 (MTT; 48 h): > 50 µM
O=C1CS/C(=N\c2cc(C(F)(F)F)ccc2-c2nnc(N3C(=O)CS/C3=N\c3cccc(Cl)c3)s2)N1c1cccc(Cl)c1 — IC50 (MTT): 49.2 µM
O=C(NO)Nc1nc2c(Cl)cc(Cl)cc2c(=O)n1-c1ccc(Cl)cc1 — IC50 (MTT; 48 h): > 200 µM
O=C1Nc2ccccc2C1=Nc1cccc(Cl)c1 — IC50 (MTT; 48 h): > 100 µM
COc1cccc2c1C(=O)c1c(O)c3c(c(O)c1C2=O)C[C@@](O)(C(=O)CO)C[C@@H]3O[C@H]1C[C@H](N)[C@H](O)[C@H](C)O1 — IC50 (MTT; 48 h): 8.87 µM
O=C1C(Cl)=C(n2cncn2)C(=O)c2ccccc21 — IC50 (MTT; 24 h): 26.8 µg/mL
C[C@H]1[C@H](C)CC[C@]2(C)CC[C@]3(C)C(=CC(=O)[C@@H]4[C@@]5(C)CC[C@@H](O)[C@](C)(C(=O)NCc6cn(-c7ccccc7)nn6)[C@@H]5CC[C@]43C)[C@H]12 — IC50 (MTT; 24 h): 124 µM
Cc1cccc(N=C2C(=O)N(Cc3ccc(Br)cc3)c3ccccc32)c1 — IC50 (MTT; 48 h): 9.69 µM
NNc1nc2ccc(Br)cc2c(=O)n1-c1ccc(Cl)cc1 — IC50 (MTT; 48 h): 12.8 µM
Cc1nc2ccc(-c3ccc(F)cc3F)cc2c(O)c1C(=O)O — IC50 (MTT; 48 h): ≥ 100 µM
NS(=O)(=O)c1ccc(-n2nc(C(=O)NN=Cc3ccccc3O)cc2-c2ccccc2)cc1 — IC50 (fluorescence; 48 h): 18 µM
O=C(C=Cc1cccs1)c1ccc(OCCCOc2ccc(C(=O)C=Cc3cccs3)cc2)cc1 — IC50 (MTT; 48 h): 4.05 µM
O=C1Nc2ccccc2C1=Nc1ccc(Cl)cc1 — IC50 (MTT; 48 h): 72.3 µM
O=C1CS/C(=N\c2ccccc2Cl)N1c1nnc(-c2ccc(C(F)(F)F)cc2/N=C2\SCC(=O)N2c2ccccc2Cl)s1 — IC50 (MTT): 47.1 µM
COc1cccc2c1C(=O)c1c(O)c3c(c(O)c1C2=O)C[C@@](O)(C(=O)CO)C[C@@H]3O[C@H]1C[C@H](N)[C@H](O)[C@H](C)O1 — IC50 (LDH; 48 h): 1.81 µM
O=[N+]([O-])c1ccc(O)c(C=NNc2ccc(C(F)(F)F)cc2)c1 — IC50 (MTT; 24 h): 13 µM
Cc1noc(-c2nn(Cc3ccc(Cl)cc3Cl)c3ccccc23)n1 — IC50 (48 h): 47.5 µM
C(=N\Nc1cc(N/N=C/c2ccc3ccccc3n2)ncn1)/c1ccc2ccccc2n1 — IC50 (MTT; 48 h): 34.3 µM
CN1CCC(NC2CCc3[nH]c4c(C(N)=O)ccc(-c5ccccc5Cl)c4c3C2)CC1 (stereo not shown) — IC50 (96 h): 0.0164 µM
CC(=O)c1c(O)c2ccccc2oc1=O — IC50 (MTT; 48 h): 32.5 µM
O=C(O)c1c[nH]c2ccc(Oc3ccccc3)cc2c1=O — IC50 (MTT): ≥ 200 µM
